Results reported in ChEMBL document CHEMBL1128300, “Synthesis and in vivo evaluation of prodrugs of 9-[2-(phosphonomethoxy)ethoxy]adenine” (J Med Chem, 1995).
pIC50: −log10 of the molar value.

How the values were obtained:
Mus musculus [1] = experiment: Concentration of the 9-[2-(Phosphonomethoxy)ethoxy]adenine in the blood following oral administration in mice; type: ADME, organism-based; design: unit not given here; settings: in vivo
Summary of the method: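 Single 0.2 mmol/kg oral gavage dose to female BALB/c mice fasted 16 h, vehicle 1% carboxymethyl cellulose plus 1% Tween 80 in water. At each time point blood from three mice pooled, deproteinized with ice-cold ethanol at -20 °C, and parent phosphonate quantified by C18 HPLC with a gradient from pH 2.6 phosphate ion-pair buffer to 80% methanol.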

Mus musculus [2] = experiment: % bioavailability in mice after oral administration of prodrug; type: ADME, organism-based; settings: in vivo
Summary of the method: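 Female BALB/c mice, fasted 16 h, single oral gavage 0.2 mmol/kg in 1% carboxymethyl cellulose plus 1% Tween 80 in water. Blood from three mice per time point pooled, ethanol-deproteinized, analysed by reversed-phase C18 HPLC (ion-pair phosphate buffer pH 2.6 / methanol gradient). Bioavailability as oral AUC of released parent phosphonate expressed as percent of intravenous AUC of its sodium salt.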

[3] = test system: Feline immunodeficiency virus; experiment: Inhibitory activity against Feline immunodeficiency virus.; type: functional, organism-based
[4] = test system: Simian immunodeficiency virus; experiment: Inhibitory activity against Simian immunodeficiency virus.; type: functional, organism-based
[5] = test system: Human immunodeficiency virus 2; experiment: Inhibitory activity against HIV-2, in peripheral blood lymphocytes
[6] = test system: Human immunodeficiency virus 1; experiment: Inhibitory activity against HIV-1, in peripheral blood lymphocytes

SMILES | AUC (Mus musculus [1]) | F% (Mus musculus [2]) [%] | also measured
CC(=O)Oc1ccccc1OP(=O)(COCCOn1cnc2c(N)ncnc21)Oc1ccccc1OC(C)=O | 5 | 10 | –
COc1ccc(OP(=O)(COCCOn2cnc3c(N)ncnc32)Oc2ccc(OC)cc2)cc1 | 5 | 10 | –
Nc1ncnc2c1ncn2OCCOCP(=O)(Oc1ccc(Br)cc1)Oc1ccc(Br)cc1 | 3 | 6 | –
Nc1ncnc2c1ncn2OCCOCP(=O)(OCCBr)OCCBr | 4 | 8 | –
Nc1ncnc2c1ncn2OCCOCP(=O)(Oc1ccccc1)Oc1ccccc1 | 13 | 26 | –
Cc1ccccc1OP(=O)(COCCOn1cnc2c(N)ncnc21)Oc1ccccc1C | 11 | 22 | –
CC(=O)OCc1ccc(OP(=O)(COCCOn2cnc3c(N)ncnc32)Oc2ccc(COC(C)=O)cc2)cc1 | 0 | 0 | –
Nc1ncnc2c1ncn2OCCOCP(=O)(OCC(Cl)Cl)OCC(Cl)Cl | 3 | 6 | –
CCOCCOP(=O)(COCCOn1cnc2c(N)ncnc21)OCCOCC | 0 | 0 | –
Nc1ncnc2c1ncn2OCCOCP(=O)(O)O | – | – | pIC50 [3]: 5.77; pIC50 [4]: 5.52; pIC50 [5]: 6.52; pIC50 [6]: 6.70
COP(=O)(COCCOn1cnc2c(N)ncnc21)OC | 0 | 0 | –
CC(C)(C)OC(=O)c1ccc(OP(=O)(COCCOn2cnc3c(N)ncnc32)Oc2ccc(C(=O)OC(C)(C)C)cc2)cc1 | 0 | 0 | –
Nc1ncnc2c1ncn2OCCOCP(=O)(OCc1ccc(Br)cc1)OCc1ccc(Br)cc1 | 1 | 2 | –
CC(=O)Oc1ccc(COP(=O)(COCCOn2cnc3c(N)ncnc32)OCc2ccc(OC(C)=O)cc2)cc1 | 4 | 8 | –
CC(C)(C)C(=O)OCOP(=O)(COCCOn1cnc2c(N)ncnc21)OCOC(=O)C(C)(C)C | 15 | 30 | –
CC(C)(CCl)C(=O)OCOP(=O)(COCCOn1cnc2c(N)ncnc21)OCOC(=O)C(C)(C)CCl | 0 | 0 | –
Nc1ncnc2c1ncn2OCCOCP(=O)(OCc1ccccc1)OCc1ccccc1 | 2 | 4 | –
CC(C)C(=O)Oc1ccc(COP(=O)(COCCOn2cnc3c(N)ncnc32)OCc2ccc(OC(=O)C(C)C)cc2)cc1 | 0.5 | 1 | –
CCCCOP(=O)(COCCOn1cnc2c(N)ncnc21)OCCCC | 0 | 0 | –
CC(C)OP(=O)(COCCOn1cnc2c(N)ncnc21)OCC(=O)OC(C)(C)C (stereo unspecified) | 0 | 0 | –
CC(OC(=O)C(C)C)OP(=O)(COCCOn1cnc2c(N)ncnc21)OC(C)OC(=O)C(C)C (stereo unspecified) | 12 | 24 | –
CC(OC(=O)C(C)(C)C)OP(=O)(COCCOn1cnc2c(N)ncnc21)OC(C)OC(=O)C(C)(C)C (stereo unspecified) | 37 | 74 | –
CC(C)OP(=O)(COCCOn1cnc2c(N)ncnc21)OC(C)C | 5 | 10 | –
CCOP(=O)(COCCOn1cnc2c(N)ncnc21)OCC | 4 | 8 | –
CC(=O)Oc1ccc(OP(=O)(COCCOn2cnc3c(N)ncnc32)Oc2ccc(OC(C)=O)cc2)cc1 | 4 | 8 | –
Nc1ncnc2c1ncn2OCCOCP(=O)(OCc1ccc(Cl)cc1)OCc1ccc(Cl)cc1 | 4 | 8 | –
Cl.Nc1ncnc2c1ncn2OCCOCP(=O)(Oc1ccccc1)Oc1ccccc1 | 25 | 50 | –
